Test results reported in ChEMBL document CHEMBL1138863, “Synthesis, in vitro antiviral evaluation, and stability studies of novel alpha-borano-nucleotide analogues of 9-[2-(phosphonomethoxy)ethyl]adenine and (R)-9-[2-(phosphonomethoxy)propyl]adenine” (J Med Chem, 2006).

Columns and labels:
[1] = Stability in pH 5.2 buffer at 37 degC after 72 hrs; format: physicochemical; details: pH 5.2, 72 h
Summary of the method: (§1)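 Compound at 0.1 mM final in buffer (pH 1.2, 5.2, 7.4, 8.1, 9.0 or 11.5) at 37 °C up to 72 h; aliquots frozen at -80 °C, analysed by reverse-phase HPLC (TEAB/acetonitrile gradient, 260 nm); "stable" = less than 5% decomposition after 72 h.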

[2] = Stability in pH 11.5 buffer at 37 degC after 72 hrs; format: physicochemical; details: pH 11.5, 72 h; summary of the method: as §1
[3] = Cytotoxicity against Vero cells; format: cell-based; details: chlorocebus sabaeus
[4] = Cytotoxicity against Huh5-2 cells; format: cell-based, Huh-5-2; details: human
Summary of the method: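 Parallel Huh-5-2 cultures (7000 cells/well) given five 5-fold compound dilutions from 100 µM without G418; proliferation measured 3 days after addition by MTS bioreduction to formazan, read in a plate reader.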

[5] = tested on: Sindbis virus; experiment: Antiviral activity against Sindbis virus in Vero cells; format: functional, organism-based
[6] = tested on: Human alphaherpesvirus 2; experiment: Antiviral activity against HSV2 in HEL cells; format: functional, organism-based; details: Human alphaherpesvirus 2, HEL
[7] = tested on: Human alphaherpesvirus 1; experiment: (§2) Antiviral activity against HSV1 KOS in HEL cells; format: functional, organism-based; details: Human alphaherpesvirus 1, KOS
[8] = tested on: Human immunodeficiency virus 1; experiment: Antiviral activity against HIV1 in MAGI-CCR5 cells; format: functional, organism-based; details: Human immunodeficiency virus 1, MAGI-CCR5
[9] = Cytotoxicity against MAGI-CCR5 cells; format: cell-based; details: human
Summary of the method: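 MAGI-CCR5 cells (10^4 cells/well) were exposed to 0-400 µM compound, 4 h before mock/HIV-1 spinoculation and then throughout a 2-day culture. CC50 is the concentration inhibiting cell proliferation by 50%.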

[10] = Cytotoxicity against HEL cells; format: cell-based; details: human
[11] = tested on: Hepatitis C virus; experiment: Antiviral activity against HCV in Huh5-2 cells by subgenomic replicon assay; format: functional, organism-based, Hepacivirus hominis; details: Huh-5-2
Summary of the method: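 Huh-5-2 cells bearing HCV genotype 1b subgenomic replicon I389luc-ubi-neo/NS3-3'/5.1, seeded 7000 cells/well, adhered 24 h, then five 5-fold dilutions from 100 µM in medium lacking G418 for 72 h at 37 °C, 5% CO2. Interferon alfa 2a (500 IU) positive control. Firefly luciferase read as % of untreated cultures; EC50 calculated.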

[12] = Stability in culture medium (RPMI+FBS); format: physicochemical; details: bovine
Summary of the method: (§3)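 Compound diluted to 0.1 mM final in RPMI 1640 or culture medium (RPMI 1640 + 10% heat-inactivated FCS), incubated 37 °C; aliquots frozen at -80 °C and analysed by on-line cleaning HPLC (C18, TEAB/acetonitrile gradient, 260 nm); half-lives calculated.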

[13] = tested on: Mammalian orthoreovirus 1; experiment: Antiviral activity against reovirus 1 in Vero cells; format: functional, organism-based; details: Mammalian orthoreovirus 1, Vero
[14] = Stability in RPMI-1640 medium; format: ADME; summary of the method: as §3
[15] = Cytotoxicity against HeLa cells; format: cell-based; details: human
[16] = tested on: Human alphaherpesvirus 1; experiment: as §2; format: functional, organism-based; details: Human alphaherpesvirus 1, KOS; remark: listed apart in the source
[17] = Stability in pH 7.4 buffer at 37 degC after 72 hrs; format: physicochemical; details: pH 7.4, 72 h; summary of the method: as §1
[18] = tested on: Punta Toro virus; experiment: Antiviral activity against Punta Toro virus in Vero cells; format: functional, organism-based
[19] = tested on: Respiratory syncytial virus; experiment: Antiviral activity against RSV in HeLa cells; format: functional, organism-based; details: human respiratory syncytial virus
[20] = Stability in pH 1.2 buffer at 37 degC after 72 hrs; format: physicochemical; details: pH 1.2, 72 h; summary of the method: as §1
[21] = Stability in CEM-SS cell extracts; format: physicochemical, cell-based; details: human
Summary of the method: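 CEM-SS cells were washed in PBS, resuspended at 30 × 10^6 cells/mL in 10 mM Tris-HCl, 140 mM KCl (pH 7.4), sonicated and cleared at 10 000g. The supernatant (soluble protein 3 mg/mL) was spiked to a final 0.1 mM compound and incubated at 37 °C. Samples were drawn over time, frozen at -80 °C, and analysed by on-line cleaning reverse-phase HPLC (TEAB gradient, 260 nm). Half-life was calculated.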

[22] = tested on: Coxsackievirus B4; experiment: Antiviral activity against Coxsackie B4 virus in HeLa cells; format: functional, organism-based; details: Enterovirus B
[23] = Stability in pH 8.1 buffer at 37 degC after 72 hrs; format: physicochemical; details: pH 8.1, 72 h; summary of the method: as §1
[24] = Stability in pH 9.0 buffer at 37 degC after 72 hrs; format: physicochemical; details: pH 9, 72 h; summary of the method: as §1
[25] = tested on: Vesicular stomatitis virus; experiment: Antiviral activity against vesicular somatitis virus in HEL cells; format: functional, organism-based
[26] = tested on: Human respirovirus 3; experiment: Antiviral activity against para influenza 3 virus in Vero cells; format: functional, organism-based; details: Human respirovirus 3, Vero
[27] = tested on: Vaccinia virus; experiment: Antiviral activity against vaccinia virus in HEL cells; format: functional, organism-based; details: Orthopoxvirus vaccinia

| Structure (SMILES) | Stability [1] | Stability [2] | CC50 [3] [µM] | EC50 [5] [µM] | EC50 [6] [µM] | EC50 [7] [µM] | EC50 [8] [µM] | CC50 [9] [µM] | CC50 [10] [µM] | half-life [12] [h] | EC50 [13] [µM] | half-life [14] [h] | CC50 [15] [µM] | EC50 [16] [µM] | Stability [17] | EC50 [18] [µM] | EC50 [19] [µM] | Stability [20] | EC50 [22] [µM] | Stability [23] | further results |
| --- | --- | --- | --- | --- | --- | --- | --- | --- | --- | --- | --- | --- | --- | --- | --- | --- | --- | --- | --- | --- | --- |
| BP(=O)(O)CO[C@H](C)Cn1cnc2c(N)ncnc21 | Stable | Stable | > 200 | > 200 | > 200 | 120 | > 400 | > 400 | > 200 | 1.3 | > 200 | > 72 | > 200 | > 200 | Stable | > 200 | > 200 | Stable | > 200 | Stable | CC50 [4]: > 200 µM; EC50 [11]: > 33 µM; half-life [21]: 24 h; Stability [24]: Stable |
| BP(=O)(O)COCCn1cnc2c(N)ncnc21 | Stable | Stable | > 200 | > 200 | > 200 | > 200 | > 400 | > 400 | > 200 | 5.3 | > 200 | > 72 | > 200 | > 200 | Stable | > 200 | > 200 | Stable | > 200 | Stable | CC50 [4]: > 200 µM; EC50 [11]: > 33 µM; half-life [21]: 48 h; Stability [24]: Stable |
| Nc1ncnc2c1ncn2CCOCP(=O)(O)O [ADEFOVIR] | Stable | Stable | – | – | – | – | 5.04 | > 400 | – | > 72 | – | > 72 | – | – | Stable | – | – | Stable | – | Stable | half-life [21]: > 72 h; Stability [24]: Stable |
| Nc1ncnc2c1ncn2CCOC[PH](=O)O | Stable | Stable | > 200 | > 200 | 120 | 120 | > 400 | > 400 | > 200 | > 72 | > 200 | > 72 | > 200 | > 200 | Stable | > 200 | > 200 | Stable | > 200 | Stable | CC50 [4]: > 200 µM; EC50 [11]: > 33 µM; EC50 [25]: > 200 µM; EC50 [26]: > 200 µM; half-life [21]: > 72 h; EC50 [27]: > 200 µM; Stability [24]: Stable |
| Nc1nc2c(ncn2COC(CO)CO)c(=O)[nH]1 [GANCICLOVIR] | – | – | – | – | 0.032 | 0.48 | – | – | > 100 | – | – | – | – | 0.019 | – | – | – | – | – | – | EC50 [25]: > 100 µM; EC50 [27]: > 100 µM |
| Cc1cn([C@H]2C[C@H](N=[N+]=[N-])[C@@H](CO)O2)c(=O)[nH]c1=O [ZIDOVUDINE] | – | – | – | – | – | – | 0.025 | > 400 | – | – | – | – | – | – | – | – | – | – | – | – | – |
| C[C@H](Cn1cnc2c(N)ncnc21)OCP(=O)(O)O [TENOFOVIR ANHYDROUS] | Stable | Stable | – | – | – | – | 0.35 | > 400 | – | > 72 | – | > 72 | – | – | Stable | – | – | Stable | – | Stable | half-life [21]: > 72 h; Stability [24]: Stable |
| Cc1cn([C@H]2C=C[C@@H](CO)O2)c(=O)[nH]c1=O [STAVUDINE] | – | – | – | – | – | – | 0.062 | > 400 | – | – | – | – | – | – | – | – | – | – | – | – | – |
| Nc1nc2c(ncn2COCCO)c(=O)[nH]1 [ACYCLOVIR] | – | – | – | – | 0.48 | 12 | – | – | > 500 | – | – | – | – | 0.48 | – | – | – | – | – | – | EC50 [25]: > 500 µM; EC50 [27]: 300 µM |
| C[C@H](Cn1cnc2c(N)ncnc21)OC[PH](=O)O | Stable | Stable | > 200 | > 200 | > 200 | > 200 | > 400 | > 400 | > 200 | > 72 | > 200 | > 72 | > 200 | > 200 | Stable | > 200 | > 200 | Stable | > 200 | Stable | CC50 [4]: > 200 µM; EC50 [11]: > 33 µM; EC50 [25]: > 200 µM; EC50 [26]: > 200 µM; EC50 [27]: > 200 µM; Stability [24]: Stable |
| Nc1ncnc2c1ncn2C[C@H](O)CO [(S)-DHPA] | – | – | > 500 | > 500 | – | – | – | – | – | – | > 500 | – | > 500 | – | – | > 500 | > 500 | – | > 500 | – | EC50 [26]: > 500 µM |
| O=c1[nH]c(=O)n([C@H]2C[C@H](O)[C@@H](CO)O2)cc1/C=C/Br [BRIVUDINE] | – | – | > 500 | > 500 | 300 | 300 | – | – | > 500 | – | > 500 | – | > 500 | 0.096 | – | > 500 | > 500 | – | > 500 | – | EC50 [25]: > 500 µM; EC50 [26]: > 500 µM; EC50 [27]: 2.4 µM |
| NC(=O)c1ncn([C@@H]2O[C@H](CO)[C@@H](O)[C@H]2O)n1 [RIBAVIRIN] | – | – | > 500 | > 500 | > 500 | > 500 | – | – | > 500 | – | 100 | – | > 500 | 300 | – | 100 | 12 | – | > 500 | – | EC50 [25]: > 500 µM; EC50 [26]: 300 µM; EC50 [27]: 100 µM |
